From PMC5084759 (British Journal of Haematology, 2016)

How the values were obtained:
CYP1A2 = details: supra-therapeutic concentrations; ref unpublished observations; cited from earlier work
CYP3A = details: supra-therapeutic concentrations; ref unpublished observations; cited from earlier work
[1] = CrCl 30-89 ml/min; ref Gupta et al, 2015b; cited from earlier work
[2] = Safety and tolerability: adverse events; type: in vivo, human; details: for On-study deaths: first dose to 30 d after last dose
Method in brief: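 The safety population was all patients given ≥1 dose: a single 3 mg dose in Part A, then optional Part B dosing at 4, 3 or 2·3 mg on days 1, 8 and 15 of 28-d cycles, with or without dexamethasone. AEs, including SAEs, were recorded throughout treatment up to 30 d after the last dose and graded by NCI CTCAE v4.03.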

[3] = test system: relapsed and/or refractory multiple myeloma; assay: Myeloma disease response; type: in vivo, human
Method in brief: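 Part B dosing was oral ixazomib 4, 3 or 2·3 mg on days 1, 8 and 15 of 28-d cycles. Some patients also received dexamethasone 40 mg (20 mg if >75 years) on days 1, 8, 15 and 22 at investigator discretion. Investigators assessed response by IMWG uniform criteria across all cycles, with one bone marrow assessment to document CR. DOR ran from first CR/VGPR/PR to first progression.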

[4] = Haemodialysis clearance, pre- and post-dialyser plasma samples in ESRD patients; type: in vivo, human
[5] = Stability of ixazomib in dialysate fluid; type: physicochemical; details: dialysate fluid used in haemodialysis
[6] = ref Gupta et al, 2013; cited from earlier work
[7] = Single-dose plasma pharmacokinetics of oral ixazomib; type: in vivo, human; details: for Total AUC0-last, geometric mean (% CV): single 3 mg oral dose
Method in brief: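 Groups were CrCl ≥90 or <30 ml/min (Cockcroft–Gault) or on haemodialysis. Each patient took a single oral 3 mg dose fasted with about 240 ml water. Plasma was sampled pre-dose to 336 h and assayed by LC-MS/MS (0·5–500 ng/ml). Cmax and AUC0-last came from non-compartmental analysis. Group ratios of geometric means (90% CI) came from ANOVA on log-transformed parameters, with normal function as reference.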

[8] = severe RI/ESRD patients versus patients with normal renal function

CC(C)C[C@H](NC(=O)CNC(=O)c1cc(Cl)ccc1Cl)B(O)O [ixazomib]
Contribution to in vitro metabolism of ixazomib (CYP1A2): primary contributors
Contribution to in vitro metabolism of ixazomib (CYP3A): primary contributors
Ixazomib clearance in patients with mild or moderate RI [1]: not altered
Any TEAE ([2]; ESRD (N = 7)): 6 (86) n (%)
Any TEAE, Grade ≥3 ([2]; ESRD (N = 7)): 4 (57) n (%)
Drug-related SAE ([2]; ESRD (N = 7)): 0 n (%)
SAE ([2]; ESRD (N = 7)): 3 (43) n (%)
Study drug-related TEAE ([2]; ESRD (N = 7)): 4 (57) n (%)
Study drug-related TEAE, Grade ≥3 ([2]; ESRD (N = 7)): 1 (14) n (%)
TEAE resulting in ixazomib discontinuation ([2]; ESRD (N = 7)): 0 n (%)
TEAE resulting in ixazomib dose reduction ([2]; ESRD (N = 7)): 0 n (%)
TEAE: Anaemia ([2]; ESRD (N = 7)): 2 (29) n (%)
TEAE: Arthralgia ([2]; ESRD (N = 7)): 1 (14) n (%)
TEAE: Constipation ([2]; ESRD (N = 7)): 1 (14) n (%)
TEAE: Diarrhoea ([2]; ESRD (N = 7)): 1 (14) n (%)
TEAE: Dizziness ([2]; ESRD (N = 7)): 1 (14) n (%)
TEAE: Dyspnoea ([2]; ESRD (N = 7)): 1 (14) n (%)
TEAE: Fatigue ([2]; ESRD (N = 7)): 1 (14) n (%)
TEAE: Hypotension ([2]; ESRD (N = 7)): 1 (14) n (%)
TEAE: Nausea ([2]; ESRD (N = 7)): 2 (29) n (%)
TEAE: Peripheral oedema ([2]; ESRD (N = 7)): 0 n (%)
TEAE: URT infection ([2]; ESRD (N = 7)): 1 (14) n (%)
TEAE: Vomiting ([2]; ESRD (N = 7)): 2 (29) n (%)
On-study deaths ([2]; ESRD (N = 7)): 1 (14) n (%)
Dose reductions for ixazomib or dexamethasone ([2]; ESRD group): no dose reductions
Incidence of AE anaemia ([2]; ESRD group): 29%
Incidence of grade ≥3 AEs ([2]; ESRD group): 57%
Incidence of serious AEs ([2]; ESRD group): 43%
On-study deaths, number ([2]; ESRD group): 1
Investigator-attributed drug-related anaemia ([2]; ESRD patients): 0%
Incidence of TEAE anaemia ([2]; all 41 patients): 22%
Incidence of TEAE diarrhoea ([2]; all 41 patients): 39%
Incidence of TEAE fatigue ([2]; all 41 patients): 29%
Incidence of TEAE nausea ([2]; all 41 patients): 34%
Incidence of TEAE vomiting ([2]; all 41 patients): 32%
Incidence of grade ≥3 TEAE anaemia ([2]; all 41 patients): 15%
Incidence of grade ≥3 TEAE decreased platelet count ([2]; all 41 patients): 7%
Incidence of grade ≥3 TEAE hypotension ([2]; all 41 patients): 7%
Patients with a TEAE of any grade ([2]; all 41 patients): 95%
Patients who developed peripheral neuropathy ([2]; all 41 patients (six patients)): 15%
Incidence of study drug-related TEAE diarrhoea ([2]; all patients): 29%
Incidence of study drug-related TEAE nausea ([2]; all patients): 29%
On-study deaths, number ([2]; all patients): three
Patients with at least 1 TEAE ([2]; four patients with solid tumours (three patients)): 75%
Any TEAE ([2]; normal renal function (N = 20)): 19 (95) n (%)
Any TEAE, Grade ≥3 ([2]; normal renal function (N = 20)): 9 (45) n (%)
Drug-related SAE ([2]; normal renal function (N = 20)): 3 (15) n (%)
SAE ([2]; normal renal function (N = 20)): 3 (15) n (%)
Study drug-related TEAE ([2]; normal renal function (N = 20)): 16 (80) n (%)
Study drug-related TEAE, Grade ≥3 ([2]; normal renal function (N = 20)): 7 (35) n (%)
TEAE resulting in ixazomib discontinuation ([2]; normal renal function (N = 20)): 2 (10) n (%)
TEAE resulting in ixazomib dose reduction ([2]; normal renal function (N = 20)): 4 (20) n (%)
TEAE: Anaemia ([2]; normal renal function (N = 20)): 1 (5) n (%)
TEAE: Arthralgia ([2]; normal renal function (N = 20)): 3 (15) n (%)
TEAE: Constipation ([2]; normal renal function (N = 20)): 5 (25) n (%)
TEAE: Diarrhoea ([2]; normal renal function (N = 20)): 9 (45) n (%)
TEAE: Dizziness ([2]; normal renal function (N = 20)): 1 (5) n (%)
TEAE: Dyspnoea ([2]; normal renal function (N = 20)): 2 (10) n (%)
TEAE: Fatigue ([2]; normal renal function (N = 20)): 5 (25) n (%)
TEAE: Hypotension ([2]; normal renal function (N = 20)): 1 (5) n (%)
TEAE: Nausea ([2]; normal renal function (N = 20)): 7 (35) n (%)
TEAE: Peripheral oedema ([2]; normal renal function (N = 20)): 2 (10) n (%)
TEAE: URT infection ([2]; normal renal function (N = 20)): 5 (25) n (%)
TEAE: Vomiting ([2]; normal renal function (N = 20)): 6 (30) n (%)
On-study deaths ([2]; normal renal function (N = 20)): 0 n (%)
AEs leading to ixazomib discontinuations ([2]; normal renal function group): 10%
AEs leading to ixazomib dose reductions ([2]; normal renal function group): 20%
Incidence of AE anaemia ([2]; normal renal function group): 5%
Incidence of grade ≥3 AEs ([2]; normal renal function group): 45%
Incidence of serious AEs ([2]; normal renal function group): 15%
Investigator-attributed drug-related anaemia ([2]; normal renal function group): 5%
Any TEAE ([2]; severe RI (N = 14)): 14 (100) n (%)
Any TEAE, Grade ≥3 ([2]; severe RI (N = 14)): 11 (79) n (%)
Drug-related SAE ([2]; severe RI (N = 14)): 2 (14) n (%)
SAE ([2]; severe RI (N = 14)): 6 (43) n (%)
Study drug-related TEAE ([2]; severe RI (N = 14)): 12 (86) n (%)
Study drug-related TEAE, Grade ≥3 ([2]; severe RI (N = 14)): 7 (50) n (%)
TEAE resulting in ixazomib discontinuation ([2]; severe RI (N = 14)): 4 (29) n (%)
TEAE resulting in ixazomib dose reduction ([2]; severe RI (N = 14)): 4 (29) n (%)
TEAE: Anaemia ([2]; severe RI (N = 14)): 6 (43) n (%)
TEAE: Arthralgia ([2]; severe RI (N = 14)): 2 (14) n (%)
TEAE: Constipation ([2]; severe RI (N = 14)): 3 (21) n (%)
TEAE: Diarrhoea ([2]; severe RI (N = 14)): 6 (43) n (%)
TEAE: Dizziness ([2]; severe RI (N = 14)): 4 (29) n (%)
TEAE: Dyspnoea ([2]; severe RI (N = 14)): 3 (21) n (%)
TEAE: Fatigue ([2]; severe RI (N = 14)): 6 (43) n (%)
TEAE: Hypotension ([2]; severe RI (N = 14)): 3 (21) n (%)
TEAE: Nausea ([2]; severe RI (N = 14)): 5 (36) n (%)
TEAE: Peripheral oedema ([2]; severe RI (N = 14)): 4 (29) n (%)
TEAE: URT infection ([2]; severe RI (N = 14)): 1 (7) n (%)
TEAE: Vomiting ([2]; severe RI (N = 14)): 5 (36) n (%)
On-study deaths ([2]; severe RI (N = 14)): 2 (14) n (%)
AEs leading to ixazomib discontinuations ([2]; severe RI group): 29%
AEs leading to ixazomib dose reductions ([2]; severe RI group): 29%
Incidence of AE anaemia ([2]; severe RI group): 43%
Incidence of grade ≥3 AEs ([2]; severe RI group): 79%
Incidence of serious AEs ([2]; severe RI group): 43%
Investigator-attributed drug-related anaemia ([2]; severe RI group): 29%
On-study deaths, number ([2]; severe RI group): 2
Any TEAE ([2]; total (N = 41)): 39 (95) n (%)
Any TEAE, Grade ≥3 ([2]; total (N = 41)): 24 (59) n (%)
Drug-related SAE ([2]; total (N = 41)): 5 (12) n (%)
SAE ([2]; total (N = 41)): 12 (29) n (%)
Study drug-related TEAE ([2]; total (N = 41)): 32 (78) n (%)
Study drug-related TEAE, Grade ≥3 ([2]; total (N = 41)): 15 (37) n (%)
TEAE resulting in ixazomib discontinuation ([2]; total (N = 41)): 6 (15) n (%)
TEAE resulting in ixazomib dose reduction ([2]; total (N = 41)): 8 (20) n (%)
TEAE: Anaemia ([2]; total (N = 41)): 9 (22) n (%)
TEAE: Arthralgia ([2]; total (N = 41)): 6 (15) n (%)
TEAE: Constipation ([2]; total (N = 41)): 9 (22) n (%)
TEAE: Diarrhoea ([2]; total (N = 41)): 16 (39) n (%)
TEAE: Dizziness ([2]; total (N = 41)): 6 (15) n (%)
TEAE: Dyspnoea ([2]; total (N = 41)): 6 (15) n (%)
TEAE: Fatigue ([2]; total (N = 41)): 12 (29) n (%)
TEAE: Hypotension ([2]; total (N = 41)): 5 (12) n (%)
TEAE: Nausea ([2]; total (N = 41)): 14 (34) n (%)
TEAE: Peripheral oedema ([2]; total (N = 41)): 6 (15) n (%)
TEAE: URT infection ([2]; total (N = 41)): 7 (17) n (%)
TEAE: Vomiting ([2]; total (N = 41)): 13 (32) n (%)
On-study deaths ([2]; total (N = 41)): 3 (7) n (%)
Patients with a response ([3]; normal renal function or ESRD groups (3 and 4 response-evaluable)): no patients
Patients with a PR ([3]; severe RI, 11 response-evaluable): five
Haemodialysis clearance as share of overall systemic clearance ([4]; ESRD patients requiring haemodialysis): less than 10%
Ixazomib concentrations in pre- versus post-dialyser samples ([4]; ESRD patients, 4-h haemodialysis session about 24-28 h after dose): similar
clearance ([4]; human, plasma, oral, 3 mg): < 2 mL/min
Stability in dialysate [5]: instability
PK interaction between ixazomib and dexamethasone [6]: no PK interaction
Total systemic exposure, higher versus normal renal function [7, 8]: 39%
Unbound systemic exposure, higher versus normal renal function [7, 8]: 38%
Total AUC0-last, geometric mean (% CV) ([7]; ESRD (n = 6)): 783 (35) h·ng/ml
Total AUC0-last, geometric mean (% CV) ([7]; normal renal function (n = 15)): 575 (38) ^c h·ng/ml
Total AUC0-last, geometric mean (% CV) ([7]; severe RI (n = 10)): 813 (51) ^d h·ng/ml
